{
  "source": "paper PMC7086808",
  "about": "(Archives of Virology, 2009)",
  "key": {"[1]": {"assay": "Storage stability of compound preparations", "type": "physicochemical", "details": "DMSO/test medium preparations; freezing and short-term storage (1 month at 4°C)"}, "[2]": {"tested_on": "Coxsackie virus B5 (CVB5)", "assay": "MTT/CPE antiviral assay, compound treatment after virus infection", "type": "cell-based", "details": "for IC50: Enterovirus B", "procedure,_shortened": "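Confluent HEp-2 monolayers infected with CVB5 at 100 TCID50/0.1 ml for 1 h, washed with PBS, then overlaid with twofold serial dilutions in 2% serum test medium, dosed daily. CPE scored by light microscopy and quantified by MTT (OD 540/690 nm). IC50 derived, TI = CC50/IC50; mean ± SD from three independent experiments.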"}, "[3]": {"tested_on": "mice", "details": "single-dose oral administration; cited from earlier work"}, "[4]": {"tested_on": "CVB5 RNA", "assay": "Semi-quantitative detection of viral RNA by RT-PCR", "type": "cell-based, Coxsackie virus B5", "details": "cells treated after infection with 0.3-40 μg/ml"}, "[5]": {"assay": "MTT cytotoxicity assay", "type": "cell-based", "details": "human, HEp-2 cells (uninfected)", "procedure,_shortened": "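HEp-2 cells seeded at 2 × 10⁴/well and grown to subconfluence, then given serial twofold dilutions in test medium with 2% serum; four uninfected wells per dilution; compound re-added daily; controls had 0.05% DMSO. Read-out: MTT (5 mg/ml in PBS, 4 h), formazan dissolved in DMSO, OD at 540/690 nm. Expressed as % of untreated; CC50 derived; dilutions in triplicate.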"}, "[6]": {"tested_on": "Coxsackie virus B5 (CVB5)", "assay": "Coxsackie virus B5 infection in mice", "type": "in vivo, BALB/c mice", "details": "for mean virus yield of hearts: plaque assay"}, "[7]": {"tested_on": "Coxsackie virus B5 (CVB5)", "assay": "Virucidal assay", "type": "cell-based", "details": "Enterovirus B, B5|CVB5, HEp-2, 1 h", "procedure,_shortened": "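CVB5 suspension mixed with twofold serial dilutions (0.5 to 20 μg/ml) for 1 h at 37°C, then added to confluent HEp-2 cells for 1 h. Inoculum removed, cells rinsed with PBS and incubated in test medium. CPE scored by microscopy and MTT; IC50 derived as mean ± SD of three independent experiments.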"}, "[8]": {"tested_on": "Coxsackie virus B5 (CVB5)", "assay": "MTT/CPE antiviral assay, compound treatment before virus infection", "type": "cell-based", "procedure,_shortened": "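HEp-2 cells pretreated with twofold serial dilutions in MEM for 24 h at 37°C, 5% CO2. Compound then removed and cells washed twice with PBS before challenge with 100 TCID50/0.1 ml CVB5 for 1 h. After two more washes, cells kept in test medium until CPE appeared; scored microscopically and by MTT. IC50 and TI (CC50/IC50); mean ± SD of three experiments.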"}, "[9]": {"details": "cited from earlier work"}, "[10]": {"tested_on": "rats", "details": "single-dose oral administration; cited from earlier work"}, "[11]": {"tested_on": "guinea pigs", "details": "single-dose oral administration; cited from earlier work"}, "[12]": {"tested_on": "animals", "details": "cited from earlier work"}},
  "data": [
    {"molecule": "CCOC(=O)c1c(CSc2ccccc2)n(C)c2cc(Br)c(O)c(CN(C)C)c12.Cl.O", "note": "[Arbidol, ethyl-6-bromo-4-[(dimethylamino)-methyl]-5-hydroxy-1-methyl-2-[(phenylthio)methyl]-indole-3-carboxylate hydrochloride monohydrate]", "values": [
      {"measurement": "efficacy of preparations upon storage", "setting": "[1]", "result": "did not appear to change"},
      {"measurement": "IC50", "setting": "[2]; B5|CVB5, HEp-2", "result": "6.62 ± 1.1", "unit": "µg/mL"},
      {"measurement": "IC50", "setting": "[2]; B5|CVB5, read-out: 50% inhibitory concentration (IC50), CPE of CVB5", "result": "2.66 to 6.62", "unit": "µg/mL"},
      {"measurement": "TI (CC50/IC50)", "setting": "[2]; drug added after infection, HEp-2 cells", "result": 12.45},
      {"measurement": "LD50 (50% lethal dose)", "setting": "[3]", "result": 687, "unit": "mg/kg"},
      {"measurement": "ratio of CVB5 RNA to β-actin (RT-PCR)", "setting": "[4]", "result": "decreased with increasing dose"},
      {"measurement": "CC50", "setting": "[5]", "result": 82.1, "unit": "µg/mL"},
      {"measurement": "lung index vs viral control group", "setting": "[6]; 25 mg/kg body weight/day p.o.", "result": "significantly lower"},
      {"measurement": "mean virus yield of hearts", "setting": "[6]; 25 mg/kg body weight/day p.o. for 6 days", "result": "10^3 viral plaques/heart"},
      {"measurement": "survival by day 30", "setting": "[6]; 25 mg/kg body weight/day p.o., eight mice per group", "result": "half of them had survived"},
      {"measurement": "clinical observations during the 30-day period", "setting": "[6]; 50 mg/kg body weight/day p.o.", "result": "did not show abnormalities"},
      {"measurement": "lung index vs normal group", "setting": "[6]; 50 mg/kg body weight/day p.o.", "result": "no significant difference"},
      {"measurement": "lung index vs viral control group", "setting": "[6]; 50 mg/kg body weight/day p.o.", "result": "significantly lower"},
      {"measurement": "mean virus yield of hearts", "setting": "[6]; 50 mg/kg body weight/day p.o. for 6 days", "result": "10^2 viral plaques/heart"},
      {"measurement": "survival rate", "setting": "[6]; 50 mg/kg body weight/day p.o. once a day for 6 days", "result": "significantly enhanced"},
      {"measurement": "body weight", "setting": "[6]; 50 mg/kg body weight/day p.o., 30-day period", "result": "slight weight loss"},
      {"measurement": "IC50", "setting": "[7]", "result": "2.66 ± 0.4", "unit": "µg/mL"},
      {"measurement": "IC50", "setting": "[8]; Enterovirus B, B5|CVB5, HEp-2", "result": "30.3 ± 1.6", "unit": "µg/mL"},
      {"measurement": "TI (CC50/IC50)", "setting": "[8]; drug added before infection, HEp-2 cells", "result": 2.7},
      {"measurement": "half-life in cultured cells", "setting": "[9]", "result": "about 18 h"},
      {"measurement": "LD50 (50% lethal dose)", "setting": "[10]", "result": "3,000 mg/kg"},
      {"measurement": "LD50 (50% lethal dose)", "setting": "[11]", "result": "4,000 mg/kg"},
      {"measurement": "pathologic changes on long-term intake", "setting": "[12]; animals, clinical, hematological, biochemical, pathological data", "result": "did not show pathologic changes"},
      {"measurement": "mutagenic or teratogenic activity", "setting": "[12]; at therapeutic doses", "result": "no mutagenic or teratogenic activity"}
    ]}
  ]
}
